Legend:
[1] = test system: EJ cells; test: Annexin V-FITC/PI staining flow cytometry of apoptosis; type: cell-based, human; conditions: for Percentage of apoptotic cells (Annexin V-FITC/PI flow cytometry) / Effect of caspase inhibitors on induced apoptosis: 1.0 μM, 24 h; for Percentage of apoptotic cells (Annexin V-FITC/PI flow cytometry): mean ± SD; for Effect of caspase inhibitors on induced apoptosis: with 20 μM Z-LEHD-FMK or z-DEVD-fmk (Ac-DEVD-CHO)
Summary of the method: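 EJ cells were seeded at 1×10^6 per well, left overnight, then given 1.0 μM test compound for 24 h. Some wells also received 20 μM caspase-3 (Ac-DEVD-CHO) or caspase-9 (Z-LEHD-FMK) inhibitor, or a 2 h pretreatment with 5 mM NAC. Harvested cells were stained with Annexin V-FITC/PI and read by flow cytometry for percent apoptotic cells. Mean ± SD of triplicates.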

[2] = Equilibrium solubility assay; type: physicochemical; conditions: shake-flask, distilled water pH 7.0, 37°C, UV spectrophotometry; stayed at this level for 6-24 h
[3] = test system: human immortalized uroepithelium cell line SV-HUC-1; test: Cell viability MTT assay; type: cell-based; conditions: SV-HUC-1 normal uroepithelium cells
Summary of the method: (§1)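 Cells seeded at 5×10^3 per well: EJ in RPMI 1640, SV-HUC-1 in F-12K, both with 10% FBS. Test compound came from 25 mmol/L DMSO stock diluted in serum-free medium or PBS. Series run at graded concentrations for 24 h, or at 1.0 μM over varying times. MTT added for 4 h at 37 °C, formazan dissolved in DMSO, A570 read. Viability relative to untreated (100%); ≥3 repeats.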

[4] = test system: EJ cells; test: EdU incorporation assay; type: cell-based, human; conditions: 1.0 μM, 24 h, then 50 μM EdU 4 h
Summary of the method: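 EJ cells at 5×10^3 per well treated 24 h with 1.0 μM test compound, washed, then labelled with 50 μM EdU for 4 h at 37 °C in the dark. Fixed in 4% formaldehyde 15 min at room temperature, permeabilised in 0.5% Triton X-100 20 min. Apollo cocktail 30 min, Hoechst 33342 30 min, fluorescence microscopy. Mean ± SD of triplicates.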

[5] = test system: EJ cells; test: Colony-formation assay; type: cell-based, human; conditions: 1.0 μM, 24 h, then 10 days growth
Summary of the method: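 EJ cells at 1×10^6 per well given 1.0 μM test compound for 24 h. Harvested and replated at 5×10^2 cells per well in fresh 10% FBS medium, then grown 10 days. Colonies fixed, stained with 1% crystal violet in 10% methanol and counted blinded under a microscope. Mean ± SD of triplicates.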

[6] = test system: EJ cells; test: AO/EB dual staining, morphological assessment of apoptotic cells; type: cell-based, human; conditions: 1.0 μM, 24 h, mean ± SD
Summary of the method: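 EJ cells (RPMI 1640, 10% FBS, 37 °C, 5% CO2) exposed to 1.0 μM test compound for 24 h, then trypsinised, pelleted and PBS-washed. Stained with 100 μg/mL AO and 100 μg/mL EB for 10 min at 4 °C in the dark. Scored by fluorescence microscopy for nuclear condensation and shrinkage. Apoptotic rate = apoptotic cells/total counted. Mean ± SD of triplicates.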

[7] = test system: caspase-3; test: Caspase-3 activity measurement in cell lysates; type: cell-based, human; conditions: EJ cells, 1.0 μM, 24 h, vs control and TAT-treated cells
Summary of the method: (§2)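 EJ cells treated for 24 h with 1.0 μM test compound. Lysates were mixed with buffer containing pNA substrate added at 2 mM: Ac-DEVD-pNA for caspase-3, Ac-LEHD-pNA for caspase-9. Incubated 4 h at 37 °C in the dark, then absorbance read at 405 nm. Activity given as ratio of treated to untreated control cells.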

[8] = test system: caspase-9; test: Caspase-9 activity measurement in cell lysates; type: cell-based, human; conditions: EJ cells, 1.0 μM, 24 h, vs control and TAT-treated cells
Summary of the method: as §2

[9] = test system: ROS production in EJ cells; test: Intracellular reactive oxygen species detection; type: cell-based, human; conditions: 1.0 μM, 24 h, DCFH-DA, fluorescence microplate reader
Summary of the method: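 EJ cells, with or without 2 h pretreatment with 5 mM NAC, were given 1.0 μM test compound for 24 h. After PBS washes, loaded with 10 μM DCFH-DA for 30 min at 37 °C and washed again. Imaged by fluorescence microscopy and quantified on a plate reader (ex 485/em 520 nm). Values given as percent of control.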

[10] = test system: Bcl-2; test: Western blotting analysis of Bcl-2; type: cell-based, human; conditions: EJ cells, 1.0 μM, 24 h
Summary of the method: (§3)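 EJ cells received 1.0 μM test compound for 24 h, with or without 2 h pretreatment with 5 mM NAC. Lysed in RIPA with protease inhibitor; 30 μg protein (BCA) run on 10–12% SDS-PAGE and moved to PVDF. Blocked 30 min at room temperature in TBS, 0.1% Triton X-100, 5% milk. Primary antibody overnight at 4 °C, HRP secondary 1 h, ECL detection. GAPDH loading control.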

[11] = test system: Bax; test: Western blotting analysis of Bax; type: cell-based, human; conditions: EJ cells, 1.0 μM, 24 h
Summary of the method: as §3

[12] = test system: human bladder cancer EJ cell line; test: Cell viability MTT assay; type: cell-based
Summary of the method: as §1

SMILES	Effect on apoptosis, NAC treatment alone ([1]; 5 mM NAC in the absence of GA and GA-TAT)	Stirring time at which solubility reached its peak [2] [h]	Effect on cell viability [3]	Number of EdU+ cells [4]	Colony growth [5]	Percentage of apoptotic cells (AO/EB) [6]	Percentage of apoptotic cells (Annexin V-FITC/PI flow cytometry) [1]	Effect of caspase inhibitors on induced apoptosis [1]	Caspase-3 activity [7]	Caspase-9 activity [8]	ROS production [9]	Bcl-2 protein level [10]	Bax expression level [11]	Concentration inducing clear cytotoxic effects ([12]; EJ cells, MTT) [nM]	IC50 ([12]; Homo sapiens, EJ, 24 h, read-out: 50% inhibitory concentration (IC50)) [µM]
CC(=O)N[C@@H](CS)C(=O)O [NAC, N-acetyl-L-cysteine]	did not significantly affect apoptosis	–	–	–	–	–	–	–	–	–	–	–	–	–	–
CC(C)=CCC[C@]1(C)C=Cc2c(O)c3c(c(CC=C(C)C)c2O1)O[C@]12C(=C[C@@H]4C[C@H]1C(C)(C)O[C@@]2(C/C=C(/C)C(=O)N[C@@H](CS)C(=O)N[C@@H](Cc1ccc(O)cc1)C(=O)NCC(=O)N[C@@H](CCCNC(=N)N)C(=O)N[C@@H](CCCCN)C(=O)N[C@@H](CCCCN)C(=O)N[C@@H](CCCNC(=N)N)C(=O)N[C@@H](CCCNC(=N)N)C(=O)N[C@@H](CCC(N)=O)C(=O)N[C@@H](CCCNC(=N)N)C(=O)N[C@@H](CCCNC(=N)N)C(=O)N[C@@H](CCCNC(=N)N)C(=O)O)C4=O)C3=O [GA-TAT]	–	4	nearly unaffected	markedly less	further reduced	42.15%±5.23%	46.4%±4.86%	partially inhibited	further enhanced	further enhanced	significantly higher	downregulated	upregulated	–	–
CC(C)=CCC[C@]1(C)C=Cc2c(O)c3c(c(CC=C(C)C)c2O1)O[C@]12C(=C[C@@H]4C[C@H]1C(C)(C)O[C@@]2(C/C=C(/C)C(=O)O)C4=O)C3=O [GA, Gambogic acid]	–	–	nearly unaffected	significantly reduced	significantly decreased	19.18%±4.35%	21.3%±2.27%	completely suppressed	increased	increased	substantially increased	not affected	upregulated	1000	4.95

Reference: publication PMC5896666 (Drug Design, Development and Therapy, 2018)
